Results reported in ChEMBL document CHEMBL5532752, “Integrating a quinone substructure into histone deacetylase inhibitors to cope with Alzheimer's disease and cancer” (RSC Med Chem, 2024).
The source made the active and inactive calls. No cut-off for these calls is given here.

Assays:
[1] = biological target: Histone deacetylase (Homo sapiens) (UniProt Q13547+O15379+Q9UBN7+Q92769+Q9UQL6+Q8WUI4+Q9BY41+Q96DB2+P56524+Q9UKV0+Q969S8); assay: Inhibition of HDAC in human SH-SY5Y cells assessed as hyperacetylation of histone H2/H3 at 5 uM incubated for 6 hrs by western blot analysis; type: cell-based
How it was run: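 SH-SY5Y seeded at 20 × 10⁴ cells/cm², after 48 h given 5 μM compound or vehicle for 6 h. Nuclei isolated, histones acid-extracted (0.4 N H2SO4, 4 °C 1 h), acetone-precipitated, run on 15% gel and blotted with anti-acetyl-lysine antibody, ECL detection; densitometry normalized to H1.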

SH-SY5Y [2] = assay: Cytotoxicity against human SH-SY5Y cells assessed as reduction in cell viability pretreated with SFN followed by compound treatment by MUH reagent based spectrophotometric analysis; type: functional
SH-SY5Y [3] = assay: Induction of cell cycle arrest in human SH-SY5Y cells assessed as accumulation of cells at sub-G1 phase at 1 to 10 uM incubated for 72 hrs by propidium iodide staining based flow cytometry; type: functional; conditions: dose 1-10 µM
How it was run: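 SH-SY5Y exposed to 1 or 10 μM for 72 h, collected, fixed in 70% ice-cold ethanol, stained with propidium iodide-containing cell-cycle reagent 30 min in the dark at room temperature, and analysed by flow cytometry for G0/G1, S, G2/M and sub-G1 fractions; one-way ANOVA, Bonferroni.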

SH-SY5Y [4] = assay: Induction of apoptosis in human SH-SY5Y cells assessed as increase in caspase-3 activity at 10 uM incubated for 72 hrs by colorimetric assay relative to control; type: functional
How it was run: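 Cells treated 72 h, collected, PBS-rinsed, lysed on ice 10 min; protein quantified by Bradford. Lysates incubated 2 h at 37 °C with 2× reaction buffer containing 10 mM dithiothreitol and DEVD-pNA caspase-3 substrate. Free pNA read by absorbance at 405 nm; activity expressed as fold over untreated cells. At least 3 independent experiments.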

SH-SY5Y [5] = assay: Induction of apoptosis in human SH-SY5Y cells assessed as increase in PARP cleavage by measuring decrease in PARP protein expression at 1 uM incubated for 72 hrs by flow cytometry relative to control; type: functional; design: scale not given: the % may be the effect or the level left
How it was run: (§1)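 SH-SY5Y cells, cultured in DMEM with 10% FBS at 37 °C and 5% CO2, were treated for 72 h. Cells were fixed in 4% paraformaldehyde and permeabilized with 90% cold methanol. They were stained with anti-PARP (1:100) and then an Alexa Fluor 488 secondary (1:200). Mean fluorescence intensity was read by flow cytometry and expressed as fold change versus control cells.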

SH-SY5Y [6] = assay: Induction of apoptosis in human SH-SY5Y cells assessed as increase in PARP cleavage by measuring decrease in PARP protein expression at 10 uM incubated for 72 hrs by flow cytometry relative to control; type: functional; design: scale not given: the % may be the effect or the level left; how it was run: as §1
SH-SY5Y [7] = assay: Cytotoxicity against human SH-SY5Y cells assessed as reduction in cell viability at 1 uM pretreated with antioxidant, NAC for 1 hr followed by incubation with drug for 24 hrs by MUH reagent based spectrophotometric analysis; type: functional
How it was run: (§2)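 SH-SY5Y pretreated 1 h with 2 mM NAC, then exposed to compound at 1 or 10 μM for 24 h. Viability read by MUH hydrolysis (0.01 mg/mL, 30 min, 37 °C; ex 330/em 450 nm) as percent of untreated cells; two-way ANOVA with Tukey post hoc.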

SH-SY5Y [8] = assay: Cytotoxicity against human SH-SY5Y cells assessed as reduction in cell viability at 10 uM pretreated with antioxidant, NAC for 1 hr followed by incubation with drug for 24 hrs by MUH reagent based spectrophotometric analysis; type: functional; how it was run: as §2
SH-SY5Y [9] = assay: Induction of cell cycle arrest in human SH-SY5Y cells assessed as proportion of cells at sub-G1 phase at 1 uM incubated for 72 hrs by propidium iodide staining based flow cytometry (reference value: 5.56%)
SH-SY5Y [10] = assay: Cytotoxicity against human SH-SY5Y cells assessed as cell viability at 100 uM incubated for 24 to 72 hrs by MUH reagent based spectrophotometric analysis; type: functional; conditions: time 24-72 hrs, read-out: Activity
How it was run: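 SH-SY5Y in DMEM/10% FBS seeded 0.75 × 10⁴ cells/well, after 24 h treated with 0.1–100 μM for 24, 48 or 72 h. Washed, incubated with MUH 0.01 mg/mL in PBS 30 min at 37 °C in the dark; fluorescence ex 330/em 450 nm, normalized to untreated cells. IC50 by nonlinear regression, log(inhibitor) vs normalized response.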

SH-SY5Y [11] = assay: Potentiation of H2O2-induced cytotoxicity in human SH-SY5Y cells assessed as cell viability at 50 uM pretreated for 24 hrs followed by incubation for 1 hr with H2O2 and incubated in drug-free medium for 22 hrs by MUH reagent based spectrophotometric analysis (reference value: 50.8%); type: functional; conditions: time 25 hrs, read-out: Activity
Neurosphere [12] = assay: Neuroprotective activity against C57BL/6N mouse neurosphere assessed as increase in NPC proliferation by measuring increase in neurospheres number at 2.5 to 5 uM measured after 7 days by bright field microscopy; type: functional, tissue-based; conditions: dose 2.5-5 µM, time 7.0 day
How it was run: (§3)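 Neurospheres from sub-ventricular zone of 8-month-old male C57BL/6N mice, dissociated with Accutase, plated as single cells 5 × 10³/well in suspension in EGF/FGF2/N2/B27 medium with 2.5–50 μM compound or DMSO for 7 days. Daily brightfield live imaging; sphere count and total area per image, aggregates >400 μm² only.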

Neurosphere [13] = assay: Neuroprotective activity against C57BL/6N mouse neurosphere assessed as effect on neurospheres size at 2.5 to 5 uM measured after 7 days by bright field microscopy; type: functional, tissue-based; conditions: dose 2.5-5 µM, time 7.0 day; how it was run: as §3
Neurosphere [14] = assay: Neuroprotective activity against C57BL/6N mouse neurosphere assessed as increase in NPCs spontaneous differentiation by measuring decrease in Nestin-positive cells at 2.5 to 5 uM measured after 7 days by immunofluorescence analysis; type: functional, cell-based; conditions: dose 2.5-5 µM, time 7.0 day
How it was run: (§4)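 Thirty 7-day neurospheres plated on Matrigel-coated coverslips with 2.5 or 5 μM compound or DMSO, differentiated 7 days, fixed in 4% PFA, immunostained for Nestin, DCX, Olig2 or GFAP with Alexa 555 secondaries, DAPI counterstain. Intensity index = marker-positive intensity / total DAPI intensity; mean ± SD of 3 fields per condition.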

Neurosphere [15] = assay: Neuroprotective activity against C57BL/6N mouse neurosphere assessed as increase in NPCs spontaneous differentiation by measuring increase in DCX-positive cells at 2.5 to 5 uM measured after 7 days by immunofluorescence analysis; type: functional, cell-based; conditions: dose 2.5-5 µM, time 7.0 day; how it was run: as §4
Neurosphere [16] = assay: Neuroprotective activity against C57BL/6N mouse neurosphere assessed as increase in NPCs spontaneous differentiation by measuring Olig2-positive cells at 2.5 to 5 uM measured after 7 days by immunofluorescence analysis; type: functional, tissue-based; conditions: dose 2.5-5 µM, time 7.0 day; how it was run: as §4
Neurosphere [17] = assay: Neuroprotective activity against C57BL/6N mouse neurosphere assessed as increase in NPCs spontaneous differentiation by measuring GFAP-positive cells at 2.5 to 5 uM measured after 7 days by immunofluorescence analysis; type: functional, tissue-based; conditions: dose 2.5-5 µM, time 7.0 day; how it was run: as §4

CC1=C(NCc2ccc(C(=O)Nc3ccccc3N)cc2)C(=O)c2ccccc2C1=O
inhibition [1]: Active | Activity (SH-SY5Y [2]): Active | Activity (SH-SY5Y [3]): Active | fold change (FC) (SH-SY5Y [4]): 1.7 | Activity (SH-SY5Y [5]): 44.81% | Activity (SH-SY5Y [6]): 56.81% | Activity (SH-SY5Y [7]): inactive | Activity (SH-SY5Y [8]): Active | Activity (SH-SY5Y [9]): 28.03%

CC1=C(NCCCCNC(=O)CS)C(=O)c2ccccc2C1=O
viability at 100 µM (SH-SY5Y [10]): 70% | viability at 50 µM (SH-SY5Y [11]): 28.2% | Activity (Neurosphere [12]): Active | Activity (Neurosphere [13]): inactive | Activity (Neurosphere [14]): Active | Activity (Neurosphere [15]): Active | Activity (Neurosphere [16]): inactive | Activity (Neurosphere [17]): inactive
